According to ChEMBL document CHEMBL2169769, “Synthesis and biological characterization of protease-activated prodrugs of doxazolidine” (J Med Chem, 2012):

What was measured:
[1] = Cytotoxicity against doxorubicin-resistant human NCI-ADR-RES.cells incubated for 24 hrs measured after 5 days in presence of 0.2 U human plasmin; format: functional, cell-based
Method in brief: (§1)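 Cells seeded 1000/well, adhered overnight, then serum-free medium with or without plasmin, trypsin, cathepsin B or papain (0.2 U/well), aprotinin (5 µM) or protease inhibitor cocktail (1X). Prodrug 2000–1 nM final, 24 h; then complete medium up to 5 days or control 80% confluence. Formalin fixed, crystal violet, A582; % of control fit to variable-slope sigmoid for IC50.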

[2] = Cytotoxicity against doxorubicin-resistant human NCI-ADR-RES cells incubated for 24 hrs measured after 5 day; format: functional, cell-based; method in brief: as §1
[3] = Cytotoxicity against human L3.5.cells incubated for 24 hrs measured after 5 days in presence of 0.2 U human plasmin; format: functional, cell-based; method in brief: as §1
MCF7 [4] = experiment: Drug uptake in human MCF7 cells increase in compound uptake-induced anthracycline fluorescence in presence of plasmin at 0.5 uM after 4 to 5 hrs by flow cytometry relative to untreated control; format: ADME, cell-based; conditions: mcf7, 0.5 µM
Method in brief: (§2)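 MCF-7 or MiaPaCa-2 plated 250,000/well, adhered overnight, switched to serum-free medium with 0.5 µM prodrug alone or plus 0.2 U human plasmin (final) for up to 5 h. Trypsinised cells read by flow cytometry (FL3) for anthracycline fluorescence; mean values expressed as fold over untreated cells.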

HEK-293T [5] = experiment: Cytotoxicity against human HEK293T cells incubated for 24 hrs measured after 5 days in presence of 0.2 U human plasmin; format: cell-based; method in brief: as §1
SHP77 [6] = experiment: Cytotoxicity against doxorubicin-resistant human SHP77 cells incubated for 24 hrs measured after 5 days in presence of 0.2 U human plasmin; format: functional, cell-based; method in brief: as §1
BXPC-3 = experiment: Cytotoxicity against human BxPC3 cells incubated for 24 hrs measured after 5 days in presence of 0.2 U human plasmin; format: functional, cell-based; method in brief: as §1
[7] = Cytotoxicity against human L3.5 cells incubated for 24 hrs measured after 5 day; format: functional, cell-based; method in brief: as §1
[8] = Cytotoxicity against human L3.3 cells incubated for 24 hrs measured after 5 day; format: functional, cell-based; method in brief: as §1
HEK-293T [9] = experiment: Cytotoxicity against human HEK293T cells incubated for 24 hrs measured after 5 day; format: cell-based; method in brief: as §1
MCF7 [10] = experiment: Cytotoxicity against human MCF7 cells incubated for 24 hrs measured after 5 days in presence of complete protease inhibitor cocktail; format: functional, cell-based; method in brief: as §1
MCF7 [11] = experiment: Cytotoxicity against human MCF7 cells incubated for 24 hrs measured after 5 days in presence of 5 uM aprotinin; format: functional, cell-based; method in brief: as §1
MCF7 [12] = experiment: Cytotoxicity against human MCF7 cells incubated for 24 hrs measured after 5 days in presence of 0.2 U cathepsin B; format: functional, cell-based; method in brief: as §1
MIA PaCa-2 [13] = experiment: Cytotoxicity against human MIAPaCa2 cells incubated for 24 hrs measured after 5 days in presence of complete protease inhibitor cocktail; format: functional, cell-based; method in brief: as §1
MIA PaCa-2 [14] = experiment: Cytotoxicity against human MIAPaCa2 cells incubated for 24 hrs measured after 5 days in presence of 5 uM aprotinin; format: functional, cell-based; method in brief: as §1
MIA PaCa-2 [15] = experiment: Cytotoxicity against human MIAPaCa2 cells incubated for 24 hrs measured after 5 days in presence of 0.2 U papain; format: functional, cell-based; method in brief: as §1
[16] = Prodrug conversion assessed as release dozax at 50 uM at pH 7.4 in PBS buffer in presence of human plasmin after 2 hrs by RP-HPLC; format: ADME; conditions: pH 7.4, 2 h
Method in brief: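 50 µM prodrug with 1.2 µg/mL human plasmin in PBS pH 7.4 at 37 °C. Samples taken over time, ethanol-quenched, analysed by RP-HPLC at 480 nm for prodrug and dox; repeated runs fit to single-exponential association model.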

[17] = Prodrug conversion assessed as release dozax at 50 uM at pH 7.4 in PBS buffer in absence of human plasmin after 24 hrs by RP-HPLC; format: ADME; conditions: pH 7.4, 24 h
Method in brief: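 Enzyme-free control: 50 µM prodrug in PBS at 37 °C over 24 h, RP-HPLC monitoring dox at 480 nm.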

[18] = target: Plasminogen (Homo sapiens) (UniProt P00747); experiment: Activity of human plasmin assessed as compound hydrolysis measuring enzyme specific activity at 50 uM at pH 7.4 in PBS buffer by RP-HPLC
Method in brief: (§3)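 Specific activity from hydrolysis time courses at 37 °C with 50 µM substrate. Plasmin in PBS pH 7.4; cathepsin B diluted two-fold in PBS-NAC, reacted in PBS-NAC (10 mM N-acetylcysteine) pH 6.5. Ethanol-quenched aliquots, protein precipitated at −20 °C, RP-HPLC at 480 nm tracking dox release. Linear least-squares slope used; 1 U = 1 µM substrate hydrolysed per min.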

[19] = target: Cathepsin B (Homo sapiens) (UniProt P07858); experiment: Activity of human cathepsin B assessed as compound hydrolysis measuring enzyme specific activity at 50 uM at pH 6.5 in PBS buffer containing 10 mM N-acetylcysteine by RP-HPLC; method in brief: as §3
[20] = target: Cathepsin B (Homo sapiens) (UniProt P07858); experiment: Activity of human cathepsin B assessed as enzyme catalytic efficiency for compound hydrolysis at 50 uM at pH 6.5 in PBS buffer containing 10 mM N-acetylcysteine by RP-HPLC
Method in brief: (§4)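 Michaelis-Menten kinetics, substrate 10–400 µM at 37 °C. Plasmin: 0.2 U, PBS pH 7.4, 4 min. Cathepsin B: 0.08 U, PBS-NAC pH 6.5, 20 min. Quenched with equal volume ethanol, −20 °C ≥2 h, centrifuged, supernatant RP-HPLC at 480 nm. Rates (µM/min) fit by non-linear least squares; triplicates.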

Bos taurus = species: Bos taurus; experiment: Activity of bovine trypsin assessed as enzyme specific activity for compound hydrolysis
Method in brief: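 50 µM prodrug incubated at 37 °C with enzyme: trypsin in PBS; papain diluted two-fold in PBS-NAC (PBS + 10 mM N-acetylcysteine), reacted in PBS-NAC pH 6.5. Aliquots quenched in equal volume ethanol, −20 °C ≥2 h, centrifuged; supernatant RP-HPLC at 480 nm for substrate loss and dox gain. Slope of linear fit gives activity; 1 U = 1 µM prodrug hydrolysed per min.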

Homo sapiens [21] = species: Homo sapiens; experiment: Selectivity ratio of Kcat of human plasmin to Kcat of human cathepsin B
Method in brief: (§5)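 Michaelis–Menten kinetics with human enzymes and substrate at 10–400 µM, 37 °C. Plasmin: 0.2 U in PBS pH 7.4 for 4 min. Cathepsin B: 0.08 U in PBS with 10 mM N-acetylcysteine, pH 6.5, for 20 min. Quenched with ethanol, held at −20 °C ≥2 h, centrifuged. Dox release read by RP-HPLC at 480 nm. Rates (µM/min) fit by non-linear least squares; triplicate.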

Homo sapiens [22] = species: Homo sapiens; experiment: Selectivity ratio of catalytic efficiency of human plasmin to catalytic efficiency of human cathepsin B; method in brief: as §5
MIA PaCa-2 [23] = experiment: Cytotoxicity against human MIAPaCa2 cells incubated for 24 hrs measured after 5 days; format: functional, cell-based; method in brief: as §1
MIA PaCa-2 [24] = experiment: Cytotoxicity against human MIAPaCa2 cells incubated for 24 hrs measured after 5 days in presence of 0.2 U plasmin; format: functional, cell-based; method in brief: as §1
MIA PaCa-2 [25] = experiment: Cytotoxicity against human MIAPaCa2 cells incubated for 24 hrs measured after 5 days in presence of 0.2 U trypsin; format: functional, cell-based; method in brief: as §1
[26] = target: Plasminogen (Homo sapiens) (UniProt P00747); experiment: Activity of human plasmin assessed as enzyme catalytic efficiency for compound hydrolysis at 50 uM at pH 7.4 in PBS buffer by RP-HPLC; method in brief: as §4
SHP77 [27] = experiment: Cytotoxicity against human doxorubicin-resistant SHP77 cells incubated for 24 hrs measured after 5 days; format: functional, cell-based; method in brief: as §1
MIA PaCa-2 [28] = experiment: Drug uptake in human MIAPaCa2 cells increase in compound uptake-induced anthracycline fluorescence in presence of plasmin at 0.5 uM after 4 to 5 hrs by flow cytometry relative to untreated control; format: ADME, cell-based; conditions: mia paca-2, 0.5 µM; method in brief: as §2

Sequence of Plasminogen (Homo sapiens) (P00747 97-580 limits assumed): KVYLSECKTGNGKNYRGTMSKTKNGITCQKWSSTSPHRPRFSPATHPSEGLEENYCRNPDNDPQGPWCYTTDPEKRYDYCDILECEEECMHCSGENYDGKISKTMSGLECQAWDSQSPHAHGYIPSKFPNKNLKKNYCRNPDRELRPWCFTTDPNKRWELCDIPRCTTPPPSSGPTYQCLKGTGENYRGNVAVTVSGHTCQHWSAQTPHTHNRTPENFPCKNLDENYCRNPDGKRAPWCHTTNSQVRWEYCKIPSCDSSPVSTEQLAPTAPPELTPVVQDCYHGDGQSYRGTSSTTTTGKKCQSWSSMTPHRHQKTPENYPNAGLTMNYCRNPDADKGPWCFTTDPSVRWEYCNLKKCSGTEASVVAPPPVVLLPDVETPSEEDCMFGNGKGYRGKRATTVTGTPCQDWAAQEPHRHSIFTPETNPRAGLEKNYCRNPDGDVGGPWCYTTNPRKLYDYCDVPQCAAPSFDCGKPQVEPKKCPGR
Sequence of Plasminogen (Homo sapiens) (P00747 581-810 limits assumed): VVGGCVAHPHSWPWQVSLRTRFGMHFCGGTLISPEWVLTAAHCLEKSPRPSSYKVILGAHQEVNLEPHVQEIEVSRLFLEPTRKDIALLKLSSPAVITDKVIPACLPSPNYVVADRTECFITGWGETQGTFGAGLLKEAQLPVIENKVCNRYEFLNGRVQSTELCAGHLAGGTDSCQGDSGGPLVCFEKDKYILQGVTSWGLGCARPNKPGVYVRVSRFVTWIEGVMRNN

COc1cccc2c1C(=O)c1c(O)c3c(c(O)c1C2=O)C[C@@](O)(C(=O)CO)C[C@@H]3O[C@H]1C[C@H]2[C@H](OCN2C(=O)OCc2ccc(NC(=O)[C@H](CCCCN)NC(=O)[C@H](Cc3ccccc3)NC(=O)[C@@H](C)NC(=O)CNC(C)=O)cc2)[C@H](C)O1.O=P(O)(O)O
IC50 [1]: 0.0117 µM | IC50 [2]: 0.912 µM | IC50 [3]: 0.00263 µM | fold change (FC) (MCF7 [4]): 7 | IC50 (HEK-293T [5]): 0.00302 µM | IC50 (SHP77 [6]): 0.0295 µM | IC50 (BXPC-3): 0.0398 µM | IC50 [7]: 0.224 µM | IC50 [8]: 0.251 µM | IC50 (HEK-293T [9]): 0.2 µM | IC50 (MCF7 [10]): 0.251 µM | IC50 (MCF7 [11]): 0.295 µM | IC50 (MCF7 [12]): 0.12 µM | IC50 (MIA PaCa-2 [13]): 0.398 µM | IC50 (MIA PaCa-2 [14]): 0.282 µM | IC50 (MIA PaCa-2 [15]): 0.0692 µM | Drug metabolism [16]: Active | Stability [17]: Stable | Activity [18]: 1940 U/mg | Activity [19]: 1040 U/mg | Activity [20]: 4.59 ×10³ /M/s | Activity (Bos taurus): 4340 U/mg | Ratio (Homo sapiens [21]): 5 | Ratio (Homo sapiens [22]): > 3 | IC50 (MIA PaCa-2 [23]): 0.251 µM | IC50 (MIA PaCa-2 [24]): 0.0234 µM | IC50 (MIA PaCa-2 [25]): 0.0263 µM | Activity [26]: 1.43 ×10⁴ /M/s | IC50 (SHP77 [27]): 1.58 µM | fold change (FC) (MIA PaCa-2 [28]): 7
